In PubChem BioAssay AID624393 (The Scripps Research Institute Molecular Screening Center, 2012):
Several values for one entry are separate records, joined by “and”; a condition that tells them apart may be missing. Identical values can stand only once.

Biological target: Induced myeloid leukemia cell differentiation protein Mcl-1 (Homo sapiens) (UniProt Q07820)
Assay: blockers of MCL1–BIM BH3 interaction – biochemical, fluorescence polarization, assay provider data, probe compound, late-stage follow-up (AID 624393)
Conditions: GST-MCL1 / FITC-Bim BH3 peptide
Summary of the method: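 signal = fluorescence polarization (mP) | assay system = E. coli-expressed GST-MCL1 fusion protein with FITC-labelled Bim BH3 peptide | input = GST-MCL1 fusion protein at 12.5 nM | doses = compound dilution series in DMSO | buffer or medium = PBS with 0.001% Brij | times = 20 min at room temperature | probe or stimulus = FITC-labelled Bim BH3 peptide probe at 4 nM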

Sequence of Induced myeloid leukemia cell differentiation protein Mcl-1 (Homo sapiens) (Q07820 whole entry, looked up): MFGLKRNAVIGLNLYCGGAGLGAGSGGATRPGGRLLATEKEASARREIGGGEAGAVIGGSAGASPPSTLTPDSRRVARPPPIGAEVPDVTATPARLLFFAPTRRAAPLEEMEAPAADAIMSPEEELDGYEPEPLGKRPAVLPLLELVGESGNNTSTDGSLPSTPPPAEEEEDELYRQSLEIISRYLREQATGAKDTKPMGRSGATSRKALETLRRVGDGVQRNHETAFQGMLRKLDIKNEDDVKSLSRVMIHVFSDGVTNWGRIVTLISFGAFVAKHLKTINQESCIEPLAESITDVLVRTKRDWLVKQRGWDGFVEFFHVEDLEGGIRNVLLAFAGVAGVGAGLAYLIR

IC50: 250 nM and 310 nM
SMILES: CCN1CCN(C(c2ccc(C(F)(F)F)cc2)c2ccc3cccnc3c2O)CC1 (stereo unspecified)
